Experimental data published in ChEMBL document CHEMBL1914308, “N-fused imidazoles as novel anticancer agents that inhibit catalytic activity of topoisomerase IIα and induce apoptosis in G1/S phase” (J Med Chem, 2011).
The source made the active and inactive calls. The rule behind the calls is not given here.

Key:
[1] = target: T1, DNA topoisomerase 2-alpha (Homo sapiens, UniProt P11388); assay: Inhibition of human topoisomerase 2 alpha-mediated decatenation of kDNA at 100 uM by agarose gel electrophoresis
Outline: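 150 ng kDNA with 2–4 units purified human topo II and 100 μM compound in DMSO, buffer 0.5 M Tris-HCl pH 8, NaCl, MgCl2, DTT, BSA with ATP (stock buffer concentrations), 20 μL, 37 °C 30 min. Stopped with SDS, proteinase K 37 °C 15 min; 1% agarose in TAE with 0.5 μg/mL EtBr; bands quantified by densitometry; etoposide 100 μM as reference.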

HEK293 [2] = assay: Cytotoxicity against human HEK293 cells assessed as cell survival after 48 hrs by MTT assay; type: functional; settings: HEK293, 48 h, read-out: LC50 (the source's name)
Outline: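 HEK 293 cells were cultured in DMEM with 10% FBS and antibiotics at 37 °C in 5% CO₂. At 60–70% confluence they were treated for 48 h with various concentrations, diluted in DMEM from 100 mM DMSO stocks. Survival was read by MTT. LC₅₀ is the concentration killing 50% of cells. Data are mean ± SD of three independent experiments.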

[3] = target: T1, DNA topoisomerase 2-alpha; settings: HEK293, 100 uM
[4] = target: T1, DNA topoisomerase 2-alpha; assay: Inhibition of etoposide poisoning activity against human recombinant DNA topoisomerase 2alpha assessed as enhancement of in relaxation of supercoiled plasmid pBR322 DNA at 200 uM after 30 mins by agarose gel electrophoresis
[5] = target: T1, DNA topoisomerase 2-alpha; assay: Inhibition of etoposide poisoning activity against human recombinant DNA topoisomerase 2alpha assessed as enhancement of in relaxation of supercoiled plasmid pBR322 DNA at 100 uM after 30 mins by agarose gel electrophoresis
[6] = target: T1, DNA topoisomerase 2-alpha; assay: Inhibition of human topoisomerase 2 alpha-mediated unwinding of supercoiled DNA assessed as DNA intercalation at 100 uM by agarose gel electrophoresis
Outline: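 250 ng negatively supercoiled E. coli plasmid incubated 20 min at 37 °C with 1 μg/mL ethidium bromide (intercalator control), 100 μM etoposide or test compound; run on 1% agarose in TAE without EtBr, then post-stained with 0.5 μg/mL EtBr; mobility retardation scored.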

[7] = target: T1, DNA topoisomerase 2-alpha; settings: HEK293, 100 uM; remark: listed apart in the source
HEK293 [8] = assay: Cytotoxicity against human HEK293 cells assessed as cell survival at 30 uM after 48 hrs by MTT assay; type: functional; settings: HEK293, 48 h, read-out: Activity
[9] = target: T1, DNA topoisomerase 2-alpha; assay: Inhibition of human topoisomerase 2 alpha-mediated relaxation of pRYG plasmid DNA at 100 uM by agarose gel electrophoresis
Outline: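 250 ng supercoiled pRYG plasmid, 2–4 units hTopoIIα, 100 μM compound, ATP-containing Tris pH 8 buffer, 20 μL, 37 °C 30 min; SDS/proteinase K stop; 1% agarose in TAE without EtBr, post-stained 0.5 μg/mL EtBr; products quantified densitometrically.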

HEK293 [10] = assay: Anticlonogenic activity against human HEK293 cells assessed as inhibition of colony formation of cells at 20 to 100 uM after 48 hrs by crystal violet staining; type: functional, cell-based
Outline: (§1)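 Clonogenic survival in HEK 293 and Vero cells, 48 h exposure at graded concentrations; % survival plotted; mean ± SD of three independent experiments. Cells grown in DMEM with 10% FBS and 1% antibiotic at 37 °C, 5% CO2; compound diluted from 100 mM DMSO stock into DMEM, added at 60–70% confluence.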

[11] = Anticlonogenic activity against african green monkey Vero after 48 hrs by crystal violet staining; type: ADME, cell-based; settings: chlorocebus sabaeus, Vero cells; read-out: LC50
Outline: (§2)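 HEK 293 and Vero cells were grown in DMEM with 10% FBS and 1% penicillin/streptomycin at 37 °C in 5% CO₂. At 60–70% confluence they were exposed for 48 h to a range of concentrations, diluted in DMEM from 100 mM DMSO stocks. Colony survival is expressed as %. Values are mean ± SD of three independent experiments; LC₅₀ is the concentration killing half the cells.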

Vero = assay: Anticlonogenic activity against african green monkey Vero cells assessed as inhibition of colony formation of cells at 20 to 100 uM after 48 hrs by crystal violet staining; type: cell-based; settings: chlorocebus sabaeus; outline: as §1
[12] = Cytotoxicity activity against african green monkey Vero assessed as cell survival at 100 uM after 48 hrs by MTT assay; type: cell-based; settings: chlorocebus sabaeus, Vero cells; read-out: Activity
Outline: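 MTT survival of HEK 293 and Vero cells after 48 h with compound at graded concentrations. DMEM, 10% FBS, 37 °C, 5% CO2; dilutions in DMEM from 100 mM DMSO stock, added at 60–70% confluence. Mean ± SD of three independent experiments.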

HEK293 [13] = assay: Anticlonogenic activity against human HEK293 cells after 48 hrs by crystal violet staining; type: functional; settings: HEK293, 48 h, read-out: LC50 (the source's name); outline: as §2

T1 sequence (P11388 whole entry): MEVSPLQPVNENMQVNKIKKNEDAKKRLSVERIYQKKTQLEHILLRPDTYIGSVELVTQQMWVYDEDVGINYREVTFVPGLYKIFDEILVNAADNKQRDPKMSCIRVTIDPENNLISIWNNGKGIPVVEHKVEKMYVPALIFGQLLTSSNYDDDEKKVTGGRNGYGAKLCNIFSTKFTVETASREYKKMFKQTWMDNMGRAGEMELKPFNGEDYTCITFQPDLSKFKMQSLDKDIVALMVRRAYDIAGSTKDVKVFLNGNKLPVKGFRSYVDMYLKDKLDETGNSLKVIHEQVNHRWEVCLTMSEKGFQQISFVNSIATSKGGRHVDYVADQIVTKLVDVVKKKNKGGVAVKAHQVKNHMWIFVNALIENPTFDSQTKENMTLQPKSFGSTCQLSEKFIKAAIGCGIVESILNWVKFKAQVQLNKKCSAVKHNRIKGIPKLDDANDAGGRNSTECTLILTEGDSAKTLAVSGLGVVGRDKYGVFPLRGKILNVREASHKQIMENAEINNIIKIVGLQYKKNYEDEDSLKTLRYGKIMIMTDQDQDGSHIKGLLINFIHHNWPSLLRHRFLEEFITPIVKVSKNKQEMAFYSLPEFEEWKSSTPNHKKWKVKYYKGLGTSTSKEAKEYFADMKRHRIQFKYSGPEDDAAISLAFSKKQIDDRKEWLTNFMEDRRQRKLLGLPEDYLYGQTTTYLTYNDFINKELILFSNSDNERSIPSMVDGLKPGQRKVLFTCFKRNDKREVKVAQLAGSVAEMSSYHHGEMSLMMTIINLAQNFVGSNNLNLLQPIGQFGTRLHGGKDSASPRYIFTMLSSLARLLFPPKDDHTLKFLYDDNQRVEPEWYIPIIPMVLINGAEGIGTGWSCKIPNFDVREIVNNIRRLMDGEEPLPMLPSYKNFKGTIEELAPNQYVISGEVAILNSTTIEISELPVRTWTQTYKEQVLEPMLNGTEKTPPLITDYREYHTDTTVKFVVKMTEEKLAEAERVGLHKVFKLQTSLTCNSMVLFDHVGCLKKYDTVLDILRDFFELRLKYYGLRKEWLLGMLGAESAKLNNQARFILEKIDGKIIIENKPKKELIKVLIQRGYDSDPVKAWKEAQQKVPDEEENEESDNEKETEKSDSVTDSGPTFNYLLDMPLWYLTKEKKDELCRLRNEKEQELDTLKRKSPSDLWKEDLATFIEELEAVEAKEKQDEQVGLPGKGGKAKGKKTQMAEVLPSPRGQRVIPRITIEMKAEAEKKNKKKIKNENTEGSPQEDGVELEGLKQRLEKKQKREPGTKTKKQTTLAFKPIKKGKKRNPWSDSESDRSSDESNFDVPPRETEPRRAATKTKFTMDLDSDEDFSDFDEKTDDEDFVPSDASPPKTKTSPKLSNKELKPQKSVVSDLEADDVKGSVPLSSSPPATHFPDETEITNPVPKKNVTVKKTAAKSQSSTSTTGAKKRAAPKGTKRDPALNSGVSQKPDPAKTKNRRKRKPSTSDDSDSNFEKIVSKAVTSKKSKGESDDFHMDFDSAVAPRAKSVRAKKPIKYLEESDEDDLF

CN(C)c1ccc(-c2nc3ccccn3c2NC(C)(C)C)cc1
inhibition [1]: Active

CC(C)(C)Nc1c(-c2ccc(C(=O)O)cc2)nc2cnccn12
inhibition [1]: inactive

COc1cc([C@@H]2c3cc4c(cc3[C@@H](O[C@@H]3O[C@@H]5CO[C@@H](C)O[C@H]5[C@H](O)[C@H]3O)[C@H]3COC(=O)[C@H]23)OCO4)cc(OC)c1O [ETOPOSIDE]
CC50 (HEK293 [2]): 90 µM
inhibition [3]: inactive
inhibition [4]: inactive
inhibition [5]: Active
inhibition [6]: inactive
inhibition [7]: Active

CC(C)(C)Nc1c(-c2ccc(F)cc2)nc2ccc(Cl)cn12
inhibition [1]: Active

O=c1[nH]cc(F)c(=O)[nH]1 [FLUOROURACIL]
viability at 30 µM (HEK293 [8]): 50%

Nc1c(-c2ccccn2)nc2ccc(Cl)cn12
inhibition [1]: inactive

CC(C)(C)Nc1c(-c2ccc[nH]2)nc2ccccn12
inhibition [1]: inactive

CC(C)(C)Nc1nc2ncccn2c1-c1ccc(C#N)cc1
inhibition [1]: inactive

CC(C)(C)Nc1c(-c2ccc(Cl)cc2)nc2[nH]c3ccccc3n12
inhibition [1]: Active

CC(C)(C)Nc1c(-c2ccc(Cl)cc2)nc2ccc(Cl)cn12
inhibition [9]: Active
inhibition [1]: Active

CC(C)(C)Nc1c(-c2ccc(Cl)cc2)nc2cnccn12
inhibition [9]: Active
CC50 (HEK293 [2]): 10 µM
inhibition (HEK293 [10]): Dose-dependent effect
inhibition [4]: inactive
CC50 at 48 h [11]: 25 µM
inhibition (INH) (Vero): Dose-dependent effect
inhibition [5]: inactive
viability at 48 h, 100 µM [12]: < 50%
inhibition [6]: inactive
inhibition [1]: Active
CC50 (HEK293 [13]): 20 µM

CC(C)(C)Nc1c(-c2ccccc2)nc2cnccn12
inhibition [1]: inactive

CC(C)(C)Nc1c(-c2ccccn2)nc2ccccn12
inhibition [9]: Active
inhibition [1]: Active

CC(C)(C)Nc1c(-c2ccccc2Cl)nc2cnccn12
inhibition [1]: Active

CCOC(=O)c1cnn2c(N)c(-c3ccc(Cl)cc3)[nH]c12
inhibition [9]: Active
CC50 (HEK293 [2]): 25 µM
inhibition (HEK293 [10]): Dose-dependent effect
inhibition [4]: inactive
CC50 at 48 h [11]: 62 µM
inhibition (INH) (Vero): Dose-dependent effect
inhibition [5]: inactive
viability at 48 h, 100 µM [12]: < 50%
inhibition [6]: inactive
inhibition [1]: Active
CC50 (HEK293 [13]): 25 µM

CC(C)(C)Nc1cnc2cnccn12
inhibition [1]: inactive

Clc1ccc(-c2nc3cnccn3c2NC2CCCCC2)cc1
inhibition [1]: inactive

CC(C)(C)Nc1c(-c2ccc(Cl)cc2)nc2ccccn12
inhibition [1]: inactive

CC(C)(C)Nc1c(-c2ccc(Cl)cc2)nc2ncccn12
inhibition [1]: Active

COc1cccc(-c2nc3cnccn3c2NC(C)(C)C)c1
inhibition [1]: inactive

CCCc1nc2ccccn2c1NC(C)(C)C
inhibition [1]: inactive

CC(C)(C)Nc1c(-c2cccc3ccccc23)nc2ccccn12
inhibition [1]: Active

Nc1c(-c2ccc(Cl)cc2)nc2cnccn12
inhibition [9]: Active
CC50 (HEK293 [2]): 17 µM
inhibition (HEK293 [10]): Dose-dependent effect
inhibition [4]: inactive
CC50 at 48 h [11]: 28 µM
inhibition (INH) (Vero): Dose-dependent effect
inhibition [5]: inactive
viability at 48 h, 100 µM [12]: < 50%
inhibition [6]: inactive
inhibition [1]: Active
CC50 (HEK293 [13]): 16 µM

CC(C)(C)Nc1cnc2ccccn12
inhibition [1]: inactive

COc1ccc(-c2nc3cnccn3c2N)cc1
inhibition [9]: Active
inhibition [1]: Active

Nc1c(-c2ccc(Cl)cc2)nc2ccccn12
inhibition [9]: Active
inhibition [1]: Active

Cc1ccn2c(NC(C)(C)C)c(-c3ccc(Cl)cc3)nc2c1
inhibition [1]: inactive

N#Cc1ccc(-c2nc3ccc(Br)cn3c2N)cc1
inhibition [1]: Active

CCOC(=O)c1cnn2c(NC3CCCCC3)c(-c3ccc(Cl)cc3)[nH]c12
inhibition [1]: Active

CCOC(=O)c1cnn2c(NC(C)(C)C)c(-c3ccc(Cl)cc3)[nH]c12
inhibition [9]: Active
CC50 (HEK293 [2]): 15 µM
inhibition (HEK293 [10]): Dose-dependent effect
inhibition [4]: inactive
CC50 at 48 h [11]: 22 µM
inhibition (INH) (Vero): Dose-dependent effect
inhibition [5]: inactive
viability at 48 h, 100 µM [12]: < 50%
inhibition [6]: inactive
inhibition [1]: Active
CC50 (HEK293 [13]): 15 µM
